The values that follow come from ChEMBL document CHEMBL1140949, “Synthesis and evaluation of vancomycin aglycon analogues that bear modifications in the N-terminal D-leucyl amino acid” (2009).

Assay [1] deals with Enterococcus faecalis. The assay is described as follows: Antimicrobial activity against vancomycin-resistant Enterococcus faecalis BM4166 after 24 hrs by microtiter plate based antimicrobial assay. In kind it is functional. An outline of the steps:
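VanA-type vancomycin-resistant E. faecalis BM4166, with inducible resistance that switches cell-wall precursors from D-Ala-D-Ala to D-Ala-D-Lac on glycopeptide exposure. MIC measured in a microtiter plate format. Unstable hydrazine analogues were assayed within one day of deprotection, as crude material without HPLC purification.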

The test system of assay [2] is Staphylococcus aureus. The assay is described as follows: Antimicrobial activity against vancomycin-sensitive Staphylococcus aureus ATCC 25923 after 24 hrs by microtiter plate based antimicrobial assay. In kind it is functional. Conditions: ATCC 25923, 24 h. The procedure, abridged:
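Microtiter plate broth assay against vancomycin-sensitive S. aureus ATCC 25923. Unstable hydrazine-bearing analogues were tested within one day of freeing the hydrazine. They were used as crude deprotected material without reverse-phase HPLC purification, because purification caused decomposition.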

≈ marks a conversion by molar mass, not a printed value.

Turning to `CN[C@H](Cc1cccc(NC(=N)N)c1)C(=O)N[C@H]1C(=O)N[C@@H](CC(N)=O)C(=O)N[C@H]2C(=O)N[C@H]3C(=O)N[C@H](C(=O)N[C@H](C(=O)O)c4cc(O)cc(O)c4-c4cc3ccc4O)[C@H](O)c3ccc(c(Cl)c3)Oc3cc2cc(c3O)Oc2ccc(cc2Cl)[C@H]1O.O=C(O)C(F)(F)F`, the MIC in assay [1] amounted to 320 µg/mL; in assay [2], 10 µg/mL.
The matching figures for `CN[C@H](Cc1cccc(NN)c1)C(=O)N[C@H]1C(=O)N[C@@H](CC(N)=O)C(=O)N[C@H]2C(=O)N[C@H]3C(=O)N[C@H](C(=O)N[C@H](C(=O)O)c4cc(O)cc(O)c4-c4cc3ccc4O)[C@H](O)c3ccc(c(Cl)c3)Oc3cc2cc(c3O)Oc2ccc(cc2Cl)[C@H]1O.O=C(O)C(F)(F)F`: 320 µg/mL and 10 µg/mL.
On to `CN[C@H](Cc1cccc(N)c1)C(=O)N[C@H]1C(=O)N[C@@H](CC(N)=O)C(=O)N[C@H]2C(=O)N[C@H]3C(=O)N[C@H](C(=O)N[C@H](C(=O)O)c4cc(O)cc(O)c4-c4cc3ccc4O)[C@H](O)c3ccc(c(Cl)c3)Oc3cc2cc(c3O)Oc2ccc(cc2Cl)[C@H]1O.O=C(O)C(F)(F)F`, for which the results for the MIC in assay [1] and in assay [2] were 320 µg/mL and 20 µg/mL, respectively.
The matching figures for `CN[C@H](Cc1cccc(CN)c1)C(=O)N[C@H]1C(=O)N[C@@H](CC(N)=O)C(=O)N[C@H]2C(=O)N[C@H]3C(=O)N[C@H](C(=O)N[C@H](C(=O)O)c4cc(O)cc(O)c4-c4cc3ccc4O)[C@H](O)c3ccc(c(Cl)c3)Oc3cc2cc(c3O)Oc2ccc(cc2Cl)[C@H]1O.O=C(O)C(F)(F)F`: 640 µg/mL and greater than 10 µg/mL.
The matching figures for `CN[C@H](COC(C)(C)C)C(=O)N[C@H]1C(=O)N[C@@H](CC(N)=O)C(=O)N[C@H]2C(=O)N[C@H]3C(=O)N[C@H](C(=O)N[C@H](C(=O)O)c4cc(O)cc(O)c4-c4cc3ccc4O)[C@H](O)c3ccc(c(Cl)c3)Oc3cc2cc(c3O)Oc2ccc(cc2Cl)[C@H]1O.O=C(O)C(F)(F)F`: 320 µg/mL and 20 µg/mL.
The like results for `CN[C@@H](C(=O)N[C@H]1C(=O)N[C@@H](CC(N)=O)C(=O)N[C@H]2C(=O)N[C@H]3C(=O)N[C@H](C(=O)N[C@H](C(=O)O)c4cc(O)cc(O)c4-c4cc3ccc4O)[C@H](O)c3ccc(c(Cl)c3)Oc3cc2cc(c3O)Oc2ccc(cc2Cl)[C@H]1O)[C@H](C)O.O=C(O)C(F)(F)F` were, in that order, 800 µg/mL and 40 µg/mL.
For `CN[C@H](CO)C(=O)N[C@H]1C(=O)N[C@@H](CC(N)=O)C(=O)N[C@H]2C(=O)N[C@H]3C(=O)N[C@H](C(=O)N[C@H](C(=O)O)c4cc(O)cc(O)c4-c4cc3ccc4O)[C@H](O)c3ccc(c(Cl)c3)Oc3cc2cc(c3O)Oc2ccc(cc2Cl)[C@H]1O.O=C(O)C(F)(F)F`, the minimal inhibitory concentration (MIC) in assay [1] worked out at 800 µg/mL; in assay [2] it was 40 µg/mL.
The like results for `CCNC(=O)Nc1cccc(C[C@@H](NC)C(=O)N[C@H]2C(=O)N[C@@H](CC(N)=O)C(=O)N[C@H]3C(=O)N[C@H]4C(=O)N[C@H](C(=O)N[C@H](C(=O)O)c5cc(O)cc(O)c5-c5cc4ccc5O)[C@H](O)c4ccc(c(Cl)c4)Oc4cc3cc(c4O)Oc3ccc(cc3Cl)[C@H]2O)c1.O=C(O)C(F)(F)F` were, in that order, 640 µg/mL and 31 µg/mL.
The like results for `CN[C@H](Cc1cccc(CNN)c1)C(=O)N[C@H]1C(=O)N[C@@H](CC(N)=O)C(=O)N[C@H]2C(=O)N[C@H]3C(=O)N[C@H](C(=O)N[C@H](C(=O)O)c4cc(O)cc(O)c4-c4cc3ccc4O)[C@H](O)c3ccc(c(Cl)c3)Oc3cc2cc(c3O)Oc2ccc(cc2Cl)[C@H]1O.O=C(O)C(F)(F)F` were, in that order, 170 µg/mL and 1.25 µg/mL.
For the compound `CN[C@H](CCNN)C(=O)N[C@H]1C(=O)N[C@@H](CC(N)=O)C(=O)N[C@H]2C(=O)N[C@H]3C(=O)N[C@H](C(=O)N[C@H](C(=O)O)c4cc(O)cc(O)c4-c4cc3ccc4O)[C@H](O)c3ccc(c(Cl)c3)Oc3cc2cc(c3O)Oc2ccc(cc2Cl)[C@H]1O.O=C(O)C(F)(F)F`, the MIC in assay [1] is greater than 400 µg/mL; in assay [2], 10 µg/mL.
The matching figures for `CN[C@H](CC(C)C)C(=O)N[C@H]1C(=O)N[C@@H](CC(N)=O)C(=O)N[C@H]2C(=O)N[C@H]3C(=O)N[C@H](C(=O)N[C@H](C(=O)O)c4cc(O)cc(O)c4-c4cc3ccc4O)[C@H](O)c3ccc(c(Cl)c3)Oc3cc2cc(c3O)Oc2ccc(cc2Cl)[C@H]1O` [VANCOMYCIN AGLYCON]: 640 µg/mL (≈ 559 µM) and 0.625 µg/mL (≈ 0.546 µM).
The like results for `CN[C@H](CC(C)C)C(=O)N[C@H]1C(=O)N[C@@H](CC(N)=O)C(=O)N[C@H]2C(=O)N[C@H]3C(=O)N[C@H](C(=O)N[C@H](C(=O)O)c4cc(O)cc(O)c4-c4cc3ccc4O)[C@H](O)c3ccc(c(Cl)c3)Oc3cc2cc(c3O[C@@H]2O[C@H](CO)[C@@H](O)[C@H](O)[C@H]2O[C@H]2C[C@](C)(N)[C@H](O)[C@H](C)O2)Oc2ccc(cc2Cl)[C@H]1O` [VANCOMYCIN] were, in that order, 2000 µg/mL (≈ 1380 µM) and 1.25 µg/mL (≈ 0.863 µM).

A word on the MIC: it is the smallest concentration in the dilution series that meets the test's criterion for growth inhibition.
